Laboratory results taken from ChEMBL document CHEMBL4477213, “Discovery and Optimization of Quinazolinone-pyrrolopyrrolones as Potent and Orally Bioavailable Pan-Pim Kinase Inhibitors” (J Med Chem, 2016).
In brackets after ≈: the same amount, converted by molar mass.

Tests used:
[1] = Volume of distribution at steady state in rat at 2 mg/kg, iv or 5 mg/kg, po; assay type: ADME, organism-based; conditions: in vivo, read-out: Vdss
Mus musculus [2] = test: In vivo inhibition of pan Pim in SCID-bg mouse xenografted with human KMS-12-BM cells assessed as phosphorylation of BAD peptide at Serine 112 residue at 25 mg/kg, po qd measured at 1 hr post dose relative to control; assay type: functional; set-up: scale not given: the % may be the effect or the level left
[3] = Volume of distribution at steady state in dog at 0.3 mg/kg, iv; assay type: ADME, organism-based, Canis lupus familiaris; conditions: in vivo, read-out: Vdss
Mus musculus [4] = test: In vivo inhibition of pan Pim in SCID-bg mouse xenografted with human KMS-12-BM cells assessed as phosphorylation of BAD peptide at Serine 112 residue at 25 mg/kg, po qd measured at 24 hrs post dose relative to control; assay type: functional; set-up: scale not given: the % may be the effect or the level left
[5] = Aqueous solubility of the compound in PBS at pH 7.4 after 1 hr by LC/MS analysis; assay type: physicochemical
Procedure, shortened: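 The compound was dried down from DMSO and taken up in 1x PBS (pH 7.4) or FaSIF (pH 6.8). Samples were shaken 1 h, equilibrated at RT for 72 h, then centrifuged.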

KMS-12-BM [6] = test: Antitumor activity against human KMS-12-BM cells xenografted in SCID-bg mouse assessed as tumor growth inhibition at 25 mg/kg, po qd measured twice per week; assay type: functional; conditions: read-out: TGI
Mus musculus [7] = test: In vivo inhibition of pan Pim in SCID-bg mouse xenografted with human KMS-12-BM cells assessed as phosphorylation of BAD peptide at Serine 112 residue at 50 mg/kg, po qd measured at 4 hrs post dose relative to control; assay type: functional; set-up: scale not given: the % may be the effect or the level left
Mus musculus [8] = test: In vivo inhibition of pan Pim in SCID-bg mouse xenografted with human KMS-12-BM cells assessed as phosphorylation of BAD peptide at Serine 112 residue at 100 mg/kg, po qd measured at 24 hrs post dose relative to control; assay type: functional; set-up: scale not given: the % may be the effect or the level left
[9] = target: Dual specificity tyrosine-phosphorylation-regulated kinase 1A (Homo sapiens) (UniProt Q13627); test: Inhibition of human DYRK1A (129 to 509 residues) expressed in mammalian system assessed as remaining enzyme activity at 1 uM by KINOMEScan assay relative to control
Mus musculus [10] = test: In vivo inhibition of pan Pim in SCID-bg mouse xenografted with human KMS-12-BM cells assessed as phosphorylation of BAD peptide at Serine 112 residue at 25 mg/kg, po qd measured at 4 hrs post dose relative to control; assay type: functional; set-up: scale not given: the % may be the effect or the level left
Mus musculus [11] = test: In vivo inhibition of pan Pim in SCID-bg mouse xenografted with human KMS-12-BM cells assessed as phosphorylation of BAD peptide at Serine 112 residue at 10 mg/kg, po qd measured at 4 hrs post dose relative to control; assay type: functional; set-up: scale not given: the % may be the effect or the level left
Bos taurus = species on record: Bos taurus; test: Inhibition of bovine I1-receptor assessed as remaining enzyme activity at 10 uM relative to untreated control
[12] = target: Dual specificity protein kinase CLK4 (Homo sapiens) (UniProt Q9HAZ1); test: Inhibition of human CLK4 (135 to 481 residues) expressed in bacterial system assessed as remaining enzyme activity at 1 uM by KINOMEScan assay relative to control
Sequence of Dual specificity protein kinase CLK4 (Homo sapiens) (Q9HAZ1 whole entry, looked up, the tested form may be a part): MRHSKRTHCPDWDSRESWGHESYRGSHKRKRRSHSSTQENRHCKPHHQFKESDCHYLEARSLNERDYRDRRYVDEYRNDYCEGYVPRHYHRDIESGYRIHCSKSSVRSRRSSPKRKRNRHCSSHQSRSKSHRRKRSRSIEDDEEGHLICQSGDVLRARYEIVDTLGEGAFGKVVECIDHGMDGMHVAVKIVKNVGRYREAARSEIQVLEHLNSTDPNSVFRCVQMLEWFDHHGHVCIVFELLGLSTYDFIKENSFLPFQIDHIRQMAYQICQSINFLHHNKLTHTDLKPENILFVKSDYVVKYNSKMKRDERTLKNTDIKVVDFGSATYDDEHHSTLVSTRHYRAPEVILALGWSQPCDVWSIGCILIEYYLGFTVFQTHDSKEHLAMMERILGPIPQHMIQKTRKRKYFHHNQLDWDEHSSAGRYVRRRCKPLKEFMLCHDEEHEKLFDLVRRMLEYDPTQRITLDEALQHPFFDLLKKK

Mus musculus [13] = test: In vivo inhibition of pan Pim in SCID-bg mouse xenografted with human KMS-12-BM cells assessed as phosphorylation of BAD peptide at Serine 112 residue at 100 mg/kg, po qd measured at 8 hrs post dose relative to control; assay type: functional; set-up: scale not given: the % may be the effect or the level left
[14] = Oral bioavailability in rat at 5 mg/kg; assay type: ADME, organism-based; conditions: in vivo
Mus musculus [15] = test: In vivo inhibition of pan Pim in SCID-bg mouse xenografted with human KMS-12-BM cells assessed as phosphorylation of BAD peptide at Serine 112 residue at 10 mg/kg, po qd measured at 12 hrs post dose relative to control; assay type: functional; set-up: scale not given: the % may be the effect or the level left
KMS-12-BM [16] = test: Antitumor activity against human KMS-12-BM cells xenografted in SCID-bg mouse assessed as tumor growth inhibition at 10 mg/kg, po qd measured twice per week; assay type: functional; conditions: read-out: TGI
Mus musculus [17] = test: In vivo inhibition of pan Pim in SCID-bg mouse xenografted with human KMS-12-BM cells assessed as plasma concentration required for reduction of BAD peptide phosphorylation at Serine 112 residue at 10 to 100 mg/kg, po qd measured after 1 to 24 hrs post dose; assay type: functional, organism-based
Mus musculus [18] = test: In vivo inhibition of pan Pim in SCID-bg mouse xenografted with human KMS-12-BM cells assessed as phosphorylation of BAD peptide at Serine 112 residue at 100 mg/kg, po qd measured at 4 hrs post dose relative to control; assay type: functional; set-up: scale not given: the % may be the effect or the level left
[19] = Fraction unbound in mouse plasma; assay type: ADME, cell-free
Mus musculus [20] = test: In vivo inhibition of pan Pim in SCID-bg mouse xenografted with human KMS-12-BM cells assessed as phosphorylation of BAD peptide at Serine 112 residue at 10 mg/kg, po qd measured at 8 hrs post dose relative to control; assay type: functional; set-up: scale not given: the % may be the effect or the level left
KMS-12-BM [21] = test: Antitumor activity against human KMS-12-BM cells xenografted in SCID-bg mouse assessed as tumor growth inhibition at 50 mg/kg, po qd measured twice per week; assay type: functional; conditions: read-out: TGI
Mus musculus [22] = test: In vivo inhibition of pan Pim in SCID-bg mouse xenografted with human KMS-12-BM cells assessed as phosphorylation of BAD peptide at Serine 112 residue at 50 mg/kg, po qd measured at 8 hrs post dose relative to control; assay type: functional; set-up: scale not given: the % may be the effect or the level left
[23] = Apparent permeability in pig LLC-PK1 cells; assay type: ADME, cell-based, Sus scrofa
Mus musculus [24] = test: In vivo inhibition of pan Pim in SCID-bg mouse xenografted with human KMS-12-BM cells assessed as phosphorylation of BAD peptide at Serine 112 residue at 100 mg/kg, po qd measured at 12 hrs post dose relative to control; assay type: functional; set-up: scale not given: the % may be the effect or the level left
Mus musculus [25] = test: In vivo inhibition of pan Pim in SCID-bg mouse xenografted with human KMS-12-BM cells assessed as phosphorylation of BAD peptide at Serine 112 residue at 100 mg/kg, po qd measured at 1 hr post dose relative to control; assay type: functional; set-up: scale not given: the % may be the effect or the level left

C[C@H]1NC(=O)c2cc(-c3cccc4c(=O)n(C)c(NC(C)(C)C)nc34)[nH]c21 gave a Vd [1] of 1.5 L/kg, an Activity (Mus musculus [2]) of 60% and a Vd [3] of 1 L/kg. It also gave an Activity (Mus musculus [4]) of 0%, a solubility at 1 h [5] of 60 µM (≈ 21.9 µg/mL) and an inhibition in vivo at 25 mg/kg (KMS-12-BM [6]) of 65%. The Activity (Mus musculus [7]) was 66%, the Activity (Mus musculus [8]) was 21% and the Activity [9] was 6%. The Activity (Mus musculus [10]) was 60%, the Activity (Mus musculus [11]) was 50% and the Activity (Bos taurus) was < 10%. For the same molecule, the Activity [12] was 0.2%, the Activity (Mus musculus [13]) was 70% and the bioavailability [14] was 39%. The Activity (Mus musculus [15]) was 34%, the inhibition in vivo at 10 mg/kg (KMS-12-BM [16]) was 30% and the EC50 (Mus musculus [17]) was 254 nM. The Activity (Mus musculus [18]) was 63%, the “Cp(f)” value [19] was 21.4 nM and the Activity (Mus musculus [20]) was 41%. The inhibition in vivo at 50 mg/kg (KMS-12-BM [21]) was 93%, the Activity (Mus musculus [22]) was 85% and the Papp [23] was 44 ×10⁻⁶ cm/s. It also gave an Activity (Mus musculus [24]) of 66% and an Activity (Mus musculus [25]) of 61%.
